Published values pooled from the literature.
Target: Serine/threonine-protein kinase SIK3 (SIK3, Homo sapiens, UniProt Q9Y2K2)

For `CC1CCCN1c1nccc(-c2cnn3ncccc23)n1` (centres unmarked), the remaining binding was 94% (binding; 1 µM).
`O=C(NCCCN1CCOCC1)c1ccc(Nc2ncc(Cl)c(-c3ccc(Cl)s3)n2)cc1` has a remaining binding of 97% (binding; competition with immobilised ligand; 1 µM).
For `CCN1CCN(Cc2ccc(C(=O)Nc3ccc(C)c(Oc4ccc5c(c4)CC(=O)N5)c3)cc2C(F)(F)F)CC1`, the remaining binding was 100% (binding; competition with immobilised ligand; 1 µM).
The remaining binding of `COc1ccnn2ncc(-c3ccnc(N(C)C)n3)c12` is reported as 78% (binding; 1 µM).
For `O=C(c1ccc(Nc2ncc(Cl)c(-c3cc4ccccc4s3)n2)cc1)N1CCC(N2CCCC2)CC1`, the remaining binding was 98% (binding; competition with immobilised ligand; 1 µM).
`C[C@H](c1ccc(F)cc1)N(Cc1cccc(C(=O)O)c1)C(=O)c1cnc2ccccc2c1` gave a remaining binding of 80% (cell-free assay; competition with immobilised ligand; 1 µM).
`c1cncc(-c2cccc(Nc3nccc(NC4CCCCC4)n3)c2)c1` has a remaining binding of 83% (binding; competition with immobilised ligand; 10 µM).
The remaining binding of `CCCCN(CCCC)C(=O)CN1C[C@H](c2cc(OC)c3c(c2)OCO3)[C@@H](C(=O)O)[C@@H]1CC(C)(C)CCC` is reported as 60.5% (cell-free assay; competition with immobilised ligand; 1 µM).
For `O=C(c1ccc(Nc2ncc(Cl)c(-c3ccc(Cl)s3)n2)cc1)N1CCC(N2CCCC2)CC1`, the remaining binding was 84% (binding; competition with immobilised ligand; 1 µM).
For `O=C(Nc1c[nH]nc1C(=O)NC1CCNCC1)c1cc(F)cc(F)c1`, the remaining binding was 66% (binding; competition with immobilised ligand; 1 µM).
For `CN(CCCC(F)(F)F)c1nccc(-c2cnn3ncccc23)n1`, the remaining binding was 100% (binding; 1 µM).
With `O=C(NCCCC1CCCCC1)c1ccc(CNC(=O)c2cnn(-c3ccccc3)c2C(F)(F)F)cc1` the remaining binding was 76% (cell-free assay; competition with immobilised ligand; 0.1 µM).
With `C[C@H]1CCN(c2nccc(-c3cnn4ncccc34)n2)C1` the remaining binding was 66% (binding; 1 µM).
With `COc1ncc2cc3ccccc3nc2c1C#N` the remaining binding was 88% (cell-free assay; competition with immobilised ligand; 5 µM).
For `CCS(=O)(=O)c1cc2cc(C[C@](O)(CC(C)(C)c3ccc(F)cc3C(N)=O)C(F)(F)F)[nH]c2cn1`, the remaining binding was 85% (cell-free assay; competition with immobilised ligand; 1 µM).
`CN(c1nccc(-c2cnn3ncccc23)n1)C1CC1` has a remaining binding of 100% (binding; 1 µM).
The remaining binding of `O=C(O)[C@H]1[C@H](Cn2nnc3ccccc3c2=O)CC[C@@H]1C(=O)c1ccc(OCCC2CCOCC2)cc1` is reported as 61% (cell-free assay; competition with immobilised ligand; 1 µM).
For `N[C@@H]1CCN(c2nccc(-c3cnn4ncccc34)n2)C1`, the remaining binding was 100% (binding; 1 µM).
`CCC(=O)N[C@@H]1CC[C@H](C(=O)N(C)c2ccc(-c3nc4ccccc4o3)cc2)C1` has a remaining binding of 100% (cell-free assay; competition with immobilised ligand; 1 µM).
`COc1cnc(Nc2cccc(S(N)(=O)=O)c2)nc1N1CCN(c2ccccc2)CC1` gave a remaining binding of 84% (binding; competition with immobilised ligand; 1 µM).
